Measured values: ChEMBL document CHEMBL1759908, “Design, synthesis and potential 6 Hz psychomotor seizure test activity of some novel 2-(substituted)-3-{[substituted]amino}quinazolin-4(3H)-one” (Eur J Med Chem, 2011)
Active and inactive are the calls of the source.

Tests used:
[1] = system: Mus musculus; assay: Anticonvulsant activity in CF1 mouse at 30 to 300 mg/kg, ip by maximal electroshock test; format: functional, organism-based
Summary of the method: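 Male CF-1 mice (18-25 g) were dosed i.p. at 30, 100 and 300 mg/kg (0.5% methylcellulose suspension). Maximal electroshock protection and neurotoxicity were assessed 30 min and 4 h after administration.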

[2] = system: Mus musculus; assay: Anticonvulsant activity in CF1 mouse at 30 to 300 mg/kg, sc after 30 mins by subcutaneous metrazole seizure threshold test; format: functional, organism-based
[3] = Lipophilicity, log P of the compound in octanol-phosphate buffer; format: physicochemical
Summary of the method: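 Experimental log P was measured by octanol-phosphate buffer partition. The mixture stood 24 h at room temperature and was then equilibrated 6 h in a separating funnel. Phases were separated and membrane-filtered, and drug in the aqueous phase was quantified by UV spectroscopy.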

[4] = system: Mus musculus; assay: Anticonvulsant activity in CF1 mouse assessed as protection against 32 mA-current- for 3 secs induced seizure at 100 mg/kg, ip after 0.25 hr by 6Hz psychomotor seizure test; format: functional
Summary of the method: (§1)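 Male CF-1 mice (18-25 g) received 100 mg/kg i.p. as a suspension in 0.5% methylcellulose. At 0.25, 0.5, 1.0, 2.0 and 4.0 h, four mice per time point were stimulated through corneal electrodes (32 mA, 3 s, 6 Hz). Mice without psychomotor seizure behaviour were counted as protected. Results are reported as number protected over number tested.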

[5] = system: Mus musculus; assay: Anticonvulsant activity in CF1 mouse assessed as protection against 32 mA-current- for 3 secs induced seizure at 100 mg/kg, ip after 4 hrs by 6Hz psychomotor seizure test; format: functional, organism-based; set-up: dose 100 mg/kg; summary of the method: as §1
[6] = system: Mus musculus; assay: Neurotoxicity in CF1 mouse assessed as minimal motor impairment at 100 mg/kg, ip after 1 min by rotarod test; format: toxicity, organism-based; set-up: dose 100 mg/kg, route intraperitoneal; conditions: in vivo
Summary of the method: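 Neurotoxicity was scored as minimal motor impairment on the rotarod. Male CF-1 mice (18-25 g) received 100 mg/kg i.p. as a 0.5% methylcellulose suspension. Results are given as number toxic over number tested.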

[7] = system: Mus musculus; assay: Anticonvulsant activity in CF1 mouse assessed as protection against 32 mA-current- for 3 secs induced seizure at 100 mg/kg, ip after 2 hrs by 6Hz psychomotor seizure test; format: functional; summary of the method: as §1
[8] = system: Mus musculus; assay: Anticonvulsant activity in CF1 mouse assessed as protection against 32 mA-current- for 3 secs induced seizure at 100 mg/kg, ip after 0.5 hr by 6Hz psychomotor seizure test; format: functional; summary of the method: as §1
[9] = system: Mus musculus; assay: Anticonvulsant activity in CF1 mouse assessed as protection against 32 mA-current- for 3 secs induced seizure at 100 mg/kg, ip after 1 hr by 6Hz psychomotor seizure test; format: functional; summary of the method: as §1
[10] = Neuroprotective activity against N-methyl-D-aspartate induced toxicity in hippocampus slices after 4 hrs propidium iodide staining; format: functional, tissue-based
Summary of the method: (§2)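 Organotypic hippocampal slice cultures were exposed to NMDA or kainic acid alone, or with the investigational compound, in the presence of propidium iodide. Cell death was read as propidium iodide fluorescence intensity and compared with slices given excitotoxin alone.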

[11] = Neuroprotective activity against kainic acid induced toxicity in hippocampus slices after 4 hrs propidium iodide staining; format: functional, tissue-based; summary of the method: as §2
[12] = Toxicity in ip dosed CF1 mouse after 0.5 hr; format: organism-based; conditions: in vivo
Summary of the method: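 Quantitative toxicity test in male CF-1 mice dosed i.p. (0.5% methylcellulose suspension) at 50, 100, 200 and 350 mg/kg, eight mice per dose. Motor impairment was scored at 0.5 h and TD50 derived from the number of toxic mice over the number tested.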

[13] = system: Mus musculus; assay: Anticonvulsant activity against 32 mA-current- for 3 secs induced seizure in ip dosed CF1 mouse after 0.5 hr by 6Hz psychomotor seizure test; format: functional
Summary of the method: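 Quantitative 6 Hz test in male CF-1 mice. The compound was suspended in 0.5% methylcellulose and given i.p. at 50, 100, 200 and 350 mg/kg, eight mice per dose. Mice were stimulated through corneal electrodes (32 mA, 3 s) at a 0.5 h time of peak effect. ED50 was derived from the number of mice protected per dose.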

Structure (SMILES) | logP [3] | Activity [5] | Activity [6] | Activity ([8]; route intraperitoneal) | Activity [7] | also measured
Cc1ccc(Oc2ccc(/C=N/n3c(C)nc4ccccc4c3=O)cc2)cc1 | 4.32 | inactive | Non-toxic | 75% | – | Activity ([4]; route intraperitoneal): 50%; Activity ([7]; route intraperitoneal): 25%
CCCc1nc2ccccc2c(=O)n1/N=C/c1ccc(Oc2ccc(F)cc2)cc1 | 5.22 | inactive | Non-toxic | – | inactive | Activity [9]: inactive; Activity [8]: inactive
Cc1nc2ccccc2c(=O)n1/N=C/c1ccc(Oc2ccc(F)cc2)cc1 | 4.21 | inactive | Non-toxic | – | – | Activity [4]: inactive; Activity ([9]; route intraperitoneal): 50%
CCCc1nc2ccccc2c(=O)n1/N=C/c1ccc(Oc2ccc(C)cc2)cc1 | 5.45 | inactive | Non-toxic | 50% | inactive | Activity [4]: inactive; Activity [9]: inactive
Cc1nc2ccccc2c(=O)n1/N=C/c1ccc(Oc2ccc([N+](=O)[O-])cc2)cc1 | 4.01 | inactive | Non-toxic | – | – | –
Cc1nc2ccccc2c(=O)n1/N=C/c1ccc(Oc2ccc3c(c2)OCO3)cc1 | 4.01 | inactive | Non-toxic | – | inactive | Activity [4]: inactive; Activity [9]: inactive
CCCc1nc2ccccc2c(=O)n1/N=C/c1ccc(Oc2ccc([N+](=O)[O-])cc2)cc1 | 5.18 | inactive | Non-toxic | – | inactive | Activity [8]: inactive
CCCc1nc2ccccc2c(=O)n1/N=C1/C(=O)Nc2ccccc21 | 3.23 | inactive | Non-toxic | 50% | – | Activity ([4]; route intraperitoneal): 75%; Activity ([7]; route intraperitoneal): 25%; Activity ([9]; route intraperitoneal): 50%
CCCc1nc2ccccc2c(=O)n1/N=C/c1ccc(Oc2ccc(Cl)cc2)cc1 | 5.78 | inactive | Non-toxic | – | inactive | Activity ([4]; route intraperitoneal): 50%; Activity [9]: inactive; Activity [8]: inactive
CCCc1nc2ccccc2c(=O)n1/N=C/c1ccc(Oc2ccc(Cl)c(C)c2)cc1 | 6.02 | inactive | Non-toxic | – | – | Activity ([4]; route intraperitoneal): 50%
CCCc1nc2ccccc2c(=O)n1/N=C/c1ccc(Oc2ccc(Br)cc2)cc1 | 5.88 | inactive | Non-toxic | 25% | inactive | Activity ([4]; route intraperitoneal): 50%; Activity ([9]; route intraperitoneal): 50%
CCCc1nc2ccccc2c(=O)n1/N=C/c1ccc(Oc2ccc3c(c2)OCO3)cc1 | 4.82 | – | – | – | – | –
Cc1nc2ccccc2c(=O)n1/N=C/c1ccc(Oc2ccc(Cl)cc2)cc1 | 4.6 | – | – | – | – | –
Cc1nc2ccccc2c(=O)n1/N=C1/C(=O)Nc2ccccc21 | 2.23 | inactive | Non-toxic | – | inactive | Activity [4]: inactive; Activity [9]: inactive
Cc1cc(Oc2ccc(/C=N/n3c(C)nc4ccccc4c3=O)cc2)ccc1Cl | 4.41 | inactive | Non-toxic | 50% | inactive | Activity ([4]; route intraperitoneal): 50%; Activity ([9]; route intraperitoneal): 25%
O=C1Nc2ccccc2/C1=N\n1c(-c2ccccc2)nc2ccccc2c1=O | 4.03 | – | – | – | – | Activity [1]: inactive; Activity [2]: inactive
CCCc1nc2ccccc2c(=O)n1/N=C/c1ccc(Oc2ccc3ccccc3c2)cc1 | 6.12 | inactive | Non-toxic | 50% | inactive | Activity ([4]; route intraperitoneal): 50%; Activity ([9]; route intraperitoneal): 25%
CCCc1nc2ccccc2c(=O)n1/N=C/c1ccc(Oc2ccccc2)cc1 | 5.2 | inactive | Non-toxic | – | inactive | Activity [4]: inactive
Cc1nc2ccccc2c(=O)n1/N=C/c1ccc(Oc2ccc(Br)cc2)cc1 | 4.64 | inactive | Non-toxic | 50% | – | Activity [4]: inactive
Cc1nc2ccccc2c(=O)n1/N=C/c1ccc(Oc2ccc3ccccc3c2)cc1 | 5.22 | inactive | Non-toxic | 50% | inactive | Activity [4]: inactive; Activity [9]: inactive

Now from value to compound, other results behind:

logP [3] | Structure (SMILES) | Activity [5] | Activity [6] | Activity ([8]; route intraperitoneal) | Activity [7] | also measured
6.13 | O=c1c2ccccc2nc(-c2ccccc2)n1/N=C/c1ccc(Oc2ccccc2)cc1 | – | – | – | – | Activity [1]: inactive; Activity [2]: inactive
6.38 | O=c1c2ccccc2nc(-c2ccccc2)n1/N=C/c1ccc(Oc2ccc(Cl)cc2)cc1 | – | – | – | – | Activity [1]: inactive; Activity [2]: inactive
4.01 | Cc1nc2ccccc2c(=O)n1/N=C/c1ccc(Oc2ccccc2)cc1 | inactive | Non-toxic | – | inactive | Activity [4]: inactive; Activity [9]: inactive
6.52 | Cc1cc(Oc2ccc(/C=N/n3c(-c4ccccc4)nc4ccccc4c3=O)cc2)ccc1Cl | inactive | Non-toxic | 100% | – | Activity [10]: inactive; Activity [11]: inactive; TD50 at 0.5 h [12]: > 350 mg/kg; Activity ([4]; route intraperitoneal): 75%; ED50 [13]: > 350 mg/kg; Activity ([7]; route intraperitoneal): 25%; Activity ([9]; route intraperitoneal): 25%; Activity [8]: Active
6.21 | O=c1c2ccccc2nc(-c2ccccc2)n1/N=C/c1ccc(Oc2ccc(F)cc2)cc1 | inactive | Non-toxic | – | inactive | Activity ([9]; route intraperitoneal): 25%
6.53 | O=c1c2ccccc2nc(-c2ccccc2)n1/N=C/c1ccc(Oc2ccc3ccccc3c2)cc1 | – | – | – | – | Activity [1]: inactive; Activity [2]: inactive
6.12 | O=c1c2ccccc2nc(-c2ccccc2)n1/N=C/c1ccc(Oc2ccc([N+](=O)[O-])cc2)cc1 | – | – | – | – | Activity [1]: inactive; Activity [2]: inactive
6.01 | O=c1c2ccccc2nc(-c2ccccc2)n1/N=C/c1ccc(Oc2ccc3c(c2)OCO3)cc1 | inactive | Non-toxic | – | inactive | Activity [9]: inactive; Activity [8]: inactive
6.29 | Cc1ccc(Oc2ccc(/C=N/n3c(-c4ccccc4)nc4ccccc4c3=O)cc2)cc1 | – | – | – | – | Activity [1]: inactive; Activity [2]: inactive
6.39 | O=c1c2ccccc2nc(-c2ccccc2)n1/N=C/c1ccc(Oc2ccc(Br)cc2)cc1 | – | – | – | – | –
